From ChEMBL document CHEMBL1143257, “Structure-activity relationships of novel HIV-1 protease inhibitors containing the 3-amino-2-chlorobenzoyl-allophenylnorstatine structure” (Bioorg Med Chem, 2008)
Blank lines part the entries; values can stand above or below the compound they belong to.

Tests used:
[1] = tested on: Human immunodeficiency virus 1; assay: Ratio of EC50 for HIV1 mutant strain 6 to EC50 for wild type HIV1; format: functional
[2] = Metabolic stability in human liver microsomes assessed as compound remaining at 5 uM in presence of UDPGA by RP-HPLC; format: ADME, Microsome; conditions: read-out: Stability
Method in brief: (§1)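 Test drug at 5 µM incubated with liver microsomes (0.5 mg/ml) plus cofactor (1 mM NADPH or 5 mM UDPGA) at 37 °C for 30 min. Residual drug measured by RP-HPLC. Values are the mean percent remaining of duplicates.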

[3] = Cmax in Beagle dog at 15 mg/kg, po co-administered with 7.5 mg/kg of ritonavir, po; format: ADME, organism-based, Canis lupus familiaris; parameters: dose 15 mg/kg, route oral; conditions: in vivo
[4] = tested on: Human immunodeficiency virus 1; assay: Ratio of EC50 for HIV1 mutant strain 5 to EC50 for wild type HIV1; format: functional
[5] = Metabolic stability in dog liver microsomes assessed as compound remaining at 5 uM by RP-HPLC; format: ADME, Canis lupus familiaris, Microsome; conditions: read-out: Stability; method in brief: as §1
[6] = Metabolic stability in dog liver microsomes assessed as compound remaining at 5 uM in presence of 2.5 uM ritonavir by RP-HPLC; format: ADME, Canis lupus familiaris, Microsome; conditions: with ritonavir 2.5 uM, read-out: Stability
[7] = tested on: Human immunodeficiency virus 1; assay: Antiviral activity against HIV1 mutant strain 4; format: functional, organism-based
[8] = tested on: Liver; assay: Metabolic stability in dog liver microsomes assessed as compound remaining in presence of NADPH by RP-HPLC; format: ADME, Canis lupus familiaris, Microsome; method in brief: as §1
[9] = AUC in Beagle dog at 15 mg/kg, po co-administered with 7.5 mg/kg of ritonavir, po; format: ADME, organism-based, Canis lupus familiaris; conditions: plasma
[10] = tested on: Human immunodeficiency virus 1; assay: Ratio of EC50 for HIV1 mutant strain 2 to EC50 for wild type HIV1; format: functional
Method in brief: (§2)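 PhenoSense phenotypic assay. Strain 2 protease carries L10I, G16A, K45V, F53L, I54V, K55N, D60E, L63P, A71V, I72K, V77I, V82F, I84V, L90M, I93L. EC50 in µM. Fold change is versus the wild-type EC50.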

[11] = tested on: Human immunodeficiency virus 1; assay: Antiviral activity against HIV1 mutant strain 2; format: functional, organism-based; method in brief: as §2
[12] = tested on: Human immunodeficiency virus 1; assay: Ratio of EC50 for HIV1 mutant strain 4 to EC50 for wild type HIV1; format: functional
[13] = Plasma concentration in Beagle dog at 15 mg/kg, po after 12 hrs; format: ADME, organism-based, Canis lupus familiaris; parameters: dose 15 mg/kg, route oral
[14] = tested on: Human immunodeficiency virus 1; assay: Antiviral activity against HIV1 mutant strain 7; format: functional, organism-based
Method in brief: (§3)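 PhenoSense phenotypic assay. Strain 7 protease mutations include T4A, L10I, K20R, L23I, L33F, E35D, M36I, K43T, M46L. EC50 in µM. Fold change is versus the wild-type EC50.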

[15] = AUC in Beagle dog at 15 mg/kg, po; format: ADME, organism-based, Canis lupus familiaris; parameters: dose 15 mg/kg, route oral; conditions: plasma
[16] = Metabolic stability in rat liver microsomes assessed as compound remaining at 5 uM in presence of 0.5 uM ritonavir by RP-HPLC; format: ADME, Microsome; conditions: with ritonavir 0.5 uM, read-out: Stability
[17] = tested on: Human immunodeficiency virus 1; assay: Antiviral activity against HIV1 3B; format: functional, organism-based; conditions: Human immunodeficiency virus 1, 3B
[18] = tested on: Human immunodeficiency virus 1; assay: Antiviral activity against HIV1 mutant strain 3; format: functional, organism-based
[19] = Metabolic stability in rat liver microsomes assessed as compound remaining at 5 uM by RP-HPLC; format: ADME, Microsome; conditions: read-out: Stability; method in brief: as §1
[20] = Metabolic stability in rat liver microsomes assessed as compound remaining at 5 uM in presence of 2.5 uM ritonavir by RP-HPLC; format: ADME, Microsome; conditions: with ritonavir 2.5 uM, read-out: Stability
[21] = Oral bioavailability in Beagle dog at 15 mg/kg; format: ADME, organism-based, Canis lupus familiaris; conditions: in vivo
[22] = Metabolic stability in human liver microsomes assessed as compound remaining at 5 uM in presence of 2.5 uM ritonavir by RP-HPLC; format: ADME, Microsome; conditions: with ritonavir 2.5 uM, read-out: Stability
[23] = tested on: Human immunodeficiency virus 1; assay: Ratio of EC50 for HIV1 mutant strain 3 to EC50 for wild type HIV1; format: functional
[24] = tested on: Human immunodeficiency virus 1; assay: Antiviral activity against HIV1 3B in presence of 50% human serum; format: functional, organism-based; conditions: Human immunodeficiency virus 1, 3B
[25] = Tmax in Beagle dog at 15 mg/kg, po co-administered with 7.5 mg/kg of ritonavir, po; format: ADME, organism-based, Canis lupus familiaris; conditions: in vivo
[26] = Cmax in Beagle dog at 15 mg/kg, po; format: ADME, organism-based, Canis lupus familiaris; parameters: dose 15 mg/kg, route oral; conditions: in vivo
[27] = Metabolic stability in human liver microsomes assessed as compound remaining at 5 uM by RP-HPLC; format: ADME, Microsome; conditions: read-out: Stability; method in brief: as §1
[28] = tested on: Human immunodeficiency virus 1; assay: Ratio of EC50 for HIV1 mutant strain 1 to EC50 for wild type HIV1; format: functional
Method in brief: (§4)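 PhenoSense phenotypic susceptibility assay on multi-drug-resistant clinical HIV-1 protease variant strains, run in parallel with a wild-type reference. EC50 read in µM. Fold change is mutant EC50 divided by wild-type EC50.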

[29] = tested on: Human immunodeficiency virus 1; assay: Antiviral activity against HIV1 mutant strain 1; format: functional, organism-based; method in brief: as §4
[30] = Plasma concentration in Beagle dog at 15 mg/kg, po after 12 hrs co-administered with 7.5 mg/kg of ritonavir, po; format: ADME, organism-based, Canis lupus familiaris
[31] = Metabolic stability in dog liver microsomes assessed as compound remaining at 5 uM in presence of 0.5 uM ritonavir by RP-HPLC; format: ADME, Canis lupus familiaris, Microsome; conditions: with ritonavir 0.5 uM, read-out: Stability
[32] = tested on: Human immunodeficiency virus 1; assay: Antiviral activity against wild type HIV1; format: functional, organism-based
[33] = Plasma clearance in Beagle dog at 15 mg/kg, iv; format: ADME, organism-based, Canis lupus familiaris; parameters: dose 15 mg/kg, route intravenous
[34] = tested on: Human immunodeficiency virus 1; assay: Antiviral activity against multidrug resistant HIV1; format: functional, organism-based; method in brief: as §4
[35] = Volume of distribution at steady state in Beagle dog at 15 mg/kg, iv; format: ADME, organism-based, Canis lupus familiaris; parameters: dose 15 mg/kg, route intravenous; conditions: in vivo, read-out: Vdss
[36] = Metabolic stability in human liver microsomes assessed as compound remaining at 5 uM in presence of 0.5 uM ritonavir by RP-HPLC; format: ADME, Microsome; conditions: with ritonavir 0.5 uM, read-out: Stability
[37] = tested on: Human immunodeficiency virus 1; assay: Antiviral activity against HIV1 mutant strain 5; format: functional, organism-based
[38] = Tmax in Beagle dog at 15 mg/kg, po; format: ADME, organism-based, Canis lupus familiaris; parameters: dose 15 mg/kg, route oral; conditions: in vivo
[39] = tested on: Human immunodeficiency virus 1; assay: Antiviral activity against HIV1 mutant strain 6; format: functional, organism-based
[40] = target: Protease (Human immunodeficiency virus 1, UniProt Q9YQ12); assay: Inhibition of HIV1 protease
[41] = Metabolic stability in human liver microsomes assessed as compound remaining at 5 uM in presence of NADPH by RP-HPLC; format: ADME, Microsome; conditions: read-out: Stability; method in brief: as §1
[42] = tested on: Liver; assay: Metabolic stability in dog liver microsomes assessed as compound remaining in presence of UDPGA by RP-HPLC; format: ADME, Canis lupus familiaris, Microsome; method in brief: as §1
[43] = tested on: Human immunodeficiency virus 1; assay: Ratio of EC50 for HIV1 mutant strain 7 to EC50 for wild type HIV1; format: functional; method in brief: as §3

Sequence of Protease (Q9YQ12 whole entry): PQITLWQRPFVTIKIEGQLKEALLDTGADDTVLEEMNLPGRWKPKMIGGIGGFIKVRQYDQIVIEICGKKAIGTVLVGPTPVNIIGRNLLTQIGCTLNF

SMILES: COc1cccc(C[C@H](NC(=O)c2cccc(N)c2Cl)[C@H](O)C(=O)N2CSC(C)(C)[C@H]2C(=O)NCc2c(C)cccc2C)c1
Ratio EC50 [1]: 17
remaining at 5 µM [2]: > 95%
Cmax [3]: 5300 nM
Ratio EC50 [4]: 38
remaining at 5 µM [5]: 36%
remaining at 5 µM [6]: > 95%
EC50 [7]: 22 nM
Stability [8]: 47%
AUC [9]: 52.8 µM·h
Ratio EC50 [10]: 19
EC50 [11]: 106 nM
Ratio EC50 [12]: 4
concentration at 12 h [13]: 130 nM
EC50 [14]: 42 nM
AUC [15]: 15.6 µM·h
remaining at 5 µM [16]: 41%
EC50 [17]: 4 nM
EC50 [18]: 122 nM
remaining at 5 µM [19]: 21%
remaining at 5 µM [20]: 55%
bioavailability [21]: 71%
remaining at 5 µM [22]: > 95%
Ratio EC50 [23]: 22
EC50 [24]: 6 nM
Tmax [25]: 3 h
Cmax [26]: 2800 nM
remaining at 5 µM [27]: 49%
Ratio EC50 [28]: 27
EC50 [29]: 150 nM
concentration at 12 h [30]: 2950 nM
remaining at 5 µM [31]: 90%
EC50 [32]: 5.6 nM
clearance [33]: 18.3 mL/min/kg
IC50 [34]: 22 nM
Vd [35]: 1.3 L/kg
remaining at 5 µM [36]: 93%
EC50 [37]: 214 nM
Tmax [38]: 2 h
EC50 [39]: 96 nM
Ki [40]: 0.134 nM
remaining at 5 µM [41]: 64%
Stability [42]: > 95%
Ratio EC50 [43]: 7

remaining at 5 µM [2]: 55%
remaining at 5 µM [5]: 46%
remaining at 5 µM [6]: 93%
Stability [8]: 49%
concentration at 12 h [13]: 30 nM
AUC [15]: 6.5 µM·h
remaining at 5 µM [16]: 16%
EC50 [17]: 26 nM
remaining at 5 µM [19]: 12%
remaining at 5 µM [20]: 31%
bioavailability [21]: 25%
remaining at 5 µM [22]: 59%
EC50 [24]: 52 nM
Cmax [26]: 3100 nM
remaining at 5 µM [27]: 13%
remaining at 5 µM [31]: 92%
clearance [33]: 15 mL/min/kg
Vd [35]: 1.6 L/kg
remaining at 5 µM [36]: 56%
Tmax [38]: 0.5 h
Ki [40]: 0.035 nM
remaining at 5 µM [41]: 27%
Stability [42]: 91%
SMILES: Cc1ccccc1CNC(=O)[C@H]1N(C(=O)[C@@H](O)[C@H](Cc2ccccc2)NC(=O)c2cccc(O)c2C)CSC1(C)C

SMILES: Cc1cccc(C)c1OCC(=O)N[C@@H](Cc1ccccc1)[C@@H](O)C[C@H](Cc1ccccc1)NC(=O)[C@H](C(C)C)N1CCCNC1=O [LOPINAVIR]
remaining at 5 µM [5]: 16%
remaining at 5 µM [6]: > 95%
EC50 [7]: 66 nM
EC50 [11]: 251 nM
EC50 [14]: 212 nM
remaining at 5 µM [16]: 83%
EC50 [17]: 8 nM
EC50 [18]: 657 nM
remaining at 5 µM [19]: 11%
remaining at 5 µM [20]: > 95%
remaining at 5 µM [22]: > 95%
EC50 [24]: 8 nM
remaining at 5 µM [27]: 10%
EC50 [29]: 214 nM
remaining at 5 µM [31]: 83%
EC50 [32]: 3.7 nM
remaining at 5 µM [36]: > 95%
EC50 [37]: 807 nM
EC50 [39]: 411 nM
